# Tests used:
# Format in all cases: functional
# [1] = test system: HL-60(TB); experiment: Antitumor activity against human HL-60(TB) cells after 48 hrs by SRB assay; conditions: HL-60, 48 h
# Method in brief: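 NCI-60 protocol: cells in RPMI 1640 with 5% FBS and 2 mM glutamine, preincubated 24 h at 37 °C with 5% CO2. Compounds from DMSO stock, tested at 10^-5 M single dose or five 10-fold doses, for 48 h. Suspension cells fixed in settled form (16% TCA final), then SRB stained and read at 515 nm. % growth is calculated against time-zero and control plates; GI50, TGI and LC50 are derived.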
# [2] = test system: UACC-62; experiment: Antitumor activity against human UACC62 cells after 48 hrs by SRB assay; conditions: UACC-62, 48 h
# Method in brief: (§1)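 NCI-60 protocol. Cells were grown in RPMI 1640 with 5% FBS and 2 mM L-glutamine, plated at 5000–40,000 cells/well, and preincubated 24 h at 37 °C, 5% CO2. Time-zero plates were TCA-fixed. Compounds were in DMSO and incubated 48 h. Fixation used cold TCA (final 16% for suspension SR; final 10% for adherent lines 2-7). Plates were stained with 0.4% SRB in 1% acetic acid, solubilized in 10 mM Tris base, and read at 515 nm. Percent growth was calculated from Tz, C and Ti.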
# [3] = test system: IGROV-1; experiment: Antitumor activity against human IGROV1 cells after 48 hrs by SRB assay; conditions: IGROV-1, 48 h
# Method in brief: (§2)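 Cells grown in RPMI 1640 with 5% FBS and 2 mM L-glutamine and seeded at 5000–40,000 cells/well according to doubling time. They were preincubated 24 h at 37 °C, 5% CO2, then exposed to DMSO-solubilized compound for 48 h. Adherent cells were fixed with cold TCA (10% final), suspension cells with 16% final. Stained with 0.4% SRB; absorbance at 515 nm. Percent growth calculated against time-zero and control plates.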
# [4] = test system: OVCAR-3; experiment: Antitumor activity against human OVCAR3 cells after 48 hrs by SRB assay; conditions: OVCAR-3, 48 h; method in brief: as §2
# [5] = test system: OVCAR-4; experiment: Antitumor activity against human OVCAR4 cells after 48 hrs by SRB assay; conditions: OVCAR-4, 48 h; method in brief: as §2
# [6] = test system: OVCAR-5; experiment: Antitumor activity against human OVCAR5 cells after 48 hrs by SRB assay; conditions: OVCAR-5, 48 h; method in brief: as §2
# [7] = test system: NCI/ADR-RES; experiment: Antitumor activity against human NCI/ADR-RES cells after 48 hrs by SRB assay; method in brief: as §2
# [8] = test system: SK-OV-3; experiment: Antitumor activity against human SKOV3 cells after 48 hrs by SRB assay; conditions: SK-OV-3, 48 h; method in brief: as §2
# [9] = test system: A498; experiment: Antitumor activity against human A498 cells after 48 hrs by SRB assay; conditions: A498, 48 h; method in brief: as §2
# [10] = test system: RXF 393; experiment: Antitumor activity against human RXF393 cells after 48 hrs by SRB assay; conditions: RXF 393, 48 h; method in brief: as §2
# [11] = test system: SN12C; experiment: Antitumor activity against human SN12C cells after 48 hrs by SRB assay; method in brief: as §2
# [12] = test system: PC-3; experiment: Antitumor activity against human PC3 cells after 48 hrs by SRB assay; conditions: PC-3, 48 h; method in brief: as §2
# [13] = test system: BT-549; experiment: Antitumor activity against human BT549 cells after 48 hrs by SRB assay; conditions: BT-549, 48 h; method in brief: as §2
# [14] = test system: K562; experiment: Antitumor activity against human K562 cells after 48 hrs by SRB assay; conditions: K562, 48 h; method in brief: as §2
# [15] = test system: MOLT-4; experiment: Antitumor activity against human MOLT4 cells after 48 hrs by SRB assay; conditions: MOLT-4, 48 h; method in brief: as §2
# [16] = test system: EKVX; experiment: Antitumor activity against human EKVX cells after 48 hrs by SRB assay; method in brief: as §2
# [17] = test system: HOP-62; experiment: Antitumor activity against human HOP62 cells after 48 hrs by SRB assay; conditions: HOP-62, 48 h; method in brief: as §2
# [18] = test system: HOP-92; experiment: Antitumor activity against human HOP92 cells after 48 hrs by SRB assay; conditions: HOP-92, 48 h; method in brief: as §2
# [19] = test system: COLO 205; experiment: Antitumor activity against human COLO205 cells after 48 hrs by SRB assay; conditions: COLO 205, 48 h; method in brief: as §2
# [20] = test system: SW-620; experiment: Antitumor activity against human SW620 cells after 48 hrs by SRB assay; conditions: SW-620, 48 h; method in brief: as §1
# [21] = test system: SF-295; experiment: Antitumor activity against human SF295 cells after 48 hrs by SRB assay; conditions: SF-295, 48 h; method in brief: as §2
# [22] = test system: SF-539; experiment: Antitumor activity against human SF539 cells after 48 hrs by SRB assay; conditions: SF-539, 48 h; method in brief: as §2
# [23] = test system: SNB-19; experiment: Antitumor activity against human SNB19 cells after 48 hrs by SRB assay; conditions: SNB-19, 48 h; method in brief: as §2
# [24] = test system: SNB-75; experiment: Antitumor activity against human SNB75 cells after 48 hrs by SRB assay; conditions: SNB-75, 48 h; method in brief: as §2
# [25] = test system: U-251; experiment: Antitumor activity against human U251 cells after 48 hrs by SRB assay; conditions: U-251, 48 h; method in brief: as §1
# [26] = test system: LOX IMVI; experiment: Antitumor activity against human LOXIMVI cells after 48 hrs by SRB assay; method in brief: as §2
# [27] = test system: SK-MEL-28; experiment: Antitumor activity against human SK-MEL-28 cells after 48 hrs by SRB assay; conditions: SK-MEL-28, 48 h; method in brief: as §2
# [28] = read-out: LC50 (the source's name)
smiles,measurement,setting,value
Clc1ccc(-c2nc3sc(C4CC4)nn3c2Br)cc1,GI50,[1],3.34 µM
same,TGI,[1],> 100 µM
same,CC50,[1]; [28],> 100 µM
same,GI50,[2],4.36 µM
same,TGI,[2],> 100 µM
same,CC50,[2]; [28],> 100 µM
same,GI50,[3],17.3 µM
same,TGI,[3],> 100 µM
same,CC50,[3]; [28],> 100 µM
same,GI50,[4],4.63 µM
same,TGI,[4],> 100 µM
same,CC50,[4]; [28],> 100 µM
same,GI50,[5],12.7 µM
same,TGI,[5],82.1 µM
same,CC50,[5]; [28],> 100 µM
same,GI50,[6],31.9 µM
same,TGI,[6],> 100 µM
same,CC50,[6]; [28],> 100 µM
same,GI50,[7],4.18 µM
same,TGI,[7],> 100 µM
same,CC50,[7]; [28],> 100 µM
same,GI50,[8],35 µM
same,TGI,[8],> 100 µM
same,CC50,[8]; [28],> 100 µM
same,GI50,[9],30.8 µM
same,TGI,[9],> 100 µM
same,CC50,[9]; [28],> 100 µM
same,GI50,[10],2.93 µM
same,TGI,[10],14.8 µM
same,CC50,[10]; [28],> 100 µM
same,GI50,[11],14.3 µM
same,TGI,[11],> 100 µM
same,CC50,[11]; [28],> 100 µM
same,GI50,[12],2.22 µM
same,TGI,[12],> 100 µM
same,CC50,[12]; [28],> 100 µM
same,GI50,[13],4.07 µM
same,TGI,[13],> 100 µM
same,CC50,[13]; [28],> 100 µM
same,GI50,[14],1.79 µM
same,TGI,[14],> 100 µM
same,CC50,[14]; [28],> 100 µM
same,GI50,[15],2.97 µM
same,TGI,[15],> 100 µM
same,CC50,[15]; [28],> 100 µM
same,GI50,[16],5.22 µM
same,TGI,[16],> 100 µM
same,CC50,[16]; [28],> 100 µM
same,GI50,[17],38.1 µM
same,TGI,[17],> 100 µM
same,CC50,[17]; [28],> 100 µM
same,GI50,[18],5.59 µM
same,TGI,[18],37.9 µM
same,CC50,[18]; [28],> 100 µM
same,GI50,[19],7.23 µM
same,TGI,[19],> 100 µM
same,CC50,[19]; [28],> 100 µM
same,GI50,[20],6.88 µM
same,TGI,[20],> 100 µM
same,CC50,[20]; [28],> 100 µM
same,GI50,[21],5.04 µM
same,TGI,[21],> 100 µM
same,CC50,[21]; [28],> 100 µM
same,GI50,[22],6.78 µM
same,TGI,[22],> 100 µM
same,CC50,[22]; [28],> 100 µM
same,GI50,[23],15.6 µM
same,TGI,[23],> 100 µM
same,CC50,[23]; [28],> 100 µM
same,GI50,[24],12.2 µM
same,TGI,[24],51.9 µM
same,CC50,[24]; [28],> 100 µM
same,GI50,[25],4.29 µM
same,TGI,[25],> 100 µM
same,CC50,[25]; [28],> 100 µM
same,GI50,[26],9.2 µM
same,TGI,[26],> 100 µM
same,CC50,[26]; [28],> 100 µM
same,GI50,[27],35.6 µM
same,TGI,[27],> 100 µM
same,CC50,[27]; [28],> 100 µM

# Source: ChEMBL document CHEMBL1821594, “Synthesis and anticancer evaluation of novel 2-cyclopropylimidazo[2,1-b][1,3,4]-thiadiazole derivatives” (2011)
